Results of several laboratories.
Each line is one published result; the experiments were not run side by side.
Target: Serine/threonine-protein kinase PLK4 (PLK4, Homo sapiens, UniProt O00444)
Residues used in one study (O00444 1-970): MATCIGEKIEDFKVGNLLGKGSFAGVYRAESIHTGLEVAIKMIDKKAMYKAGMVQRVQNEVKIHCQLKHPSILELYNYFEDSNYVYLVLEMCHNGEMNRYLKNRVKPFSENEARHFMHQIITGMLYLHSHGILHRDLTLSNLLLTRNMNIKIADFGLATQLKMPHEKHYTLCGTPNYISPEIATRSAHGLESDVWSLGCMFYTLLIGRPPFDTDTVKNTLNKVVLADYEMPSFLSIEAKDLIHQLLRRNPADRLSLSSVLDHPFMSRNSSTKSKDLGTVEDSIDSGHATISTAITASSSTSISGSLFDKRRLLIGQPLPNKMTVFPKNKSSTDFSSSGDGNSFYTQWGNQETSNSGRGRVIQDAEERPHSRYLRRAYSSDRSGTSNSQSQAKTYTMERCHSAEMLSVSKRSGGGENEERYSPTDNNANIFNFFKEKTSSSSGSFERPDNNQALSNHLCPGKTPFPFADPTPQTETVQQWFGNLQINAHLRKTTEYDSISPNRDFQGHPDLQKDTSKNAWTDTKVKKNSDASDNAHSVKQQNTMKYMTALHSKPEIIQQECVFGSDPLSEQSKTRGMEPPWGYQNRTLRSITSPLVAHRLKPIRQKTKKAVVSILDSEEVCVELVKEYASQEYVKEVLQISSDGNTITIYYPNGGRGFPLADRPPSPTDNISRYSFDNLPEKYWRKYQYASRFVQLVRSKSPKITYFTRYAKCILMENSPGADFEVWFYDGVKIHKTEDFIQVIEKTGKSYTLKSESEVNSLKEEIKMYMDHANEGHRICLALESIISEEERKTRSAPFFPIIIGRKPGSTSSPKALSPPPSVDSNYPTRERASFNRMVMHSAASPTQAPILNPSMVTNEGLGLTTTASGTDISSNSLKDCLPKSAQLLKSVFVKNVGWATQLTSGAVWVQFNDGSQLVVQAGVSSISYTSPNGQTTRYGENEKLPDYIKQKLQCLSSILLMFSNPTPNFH

| SMILES | effect on | action | method | concentration | quantity | result |
| --- | --- | --- | --- | --- | --- | --- |
| C1=C/COCc2cc(ccc2OCCN2CCCC2)Nc2nccc(n2)-c2cccc(c2)COC/1 | binding |  |  | 0.1 µM | remaining binding | 42% |
| C=CC(=O)N1CCC([C@@H]2CCNc3c(C(N)=O)c(-c4ccc(Oc5ccccc5)cc4)nn32)CC1 | enzyme activity | inhibitor |  | 1 µM | inhibition | 1% |
| CCCCC(=O)Nc1ccc(-c2ccc3ncn(CCC)c(=O)c3c2)cn1 | binding |  | competition with immobilised ligand | 0.5 µM | remaining binding | 100% |
| C[C@H]1CC[C@H](n2c3cnccc3c3cnc(Nc4ccc5c(n4)CCN(C(=O)CO)C5)nc32)CC1 | binding |  | competition with immobilised ligand | 1 µM | remaining binding | 18% |
| C=CC(=O)N1CCC[C@@H](n2nc(-c3ccc(Oc4ccccc4)cc3)c3c(N)ncnc32)C1 | enzyme activity | inhibitor |  | 1 µM | inhibition | 5% |
| C#Cc1cc(-c2cc(Nc3nc(N[C@@H](C)c4ccc(F)cn4)ncc3Cl)n[nH]2)ccc1C=O | enzyme activity | inhibitor |  | 0.2 µM | inhibition | 80.7% |
| Cc1ccc(NC(=O)c2ccnc(C(F)(F)F)c2)cc1-c1cc(OCCO)nc(N2CCOCC2)c1 | binding |  | competition with immobilised ligand | 1 µM | remaining binding | 75% |
| N#Cc1ccc(NC(=O)Nc2ccccc2)cc1 | cell-free assay |  | competition with immobilised ligand | 25 µM | remaining binding | 61% |
| COc1ccc2oc(-c3ccc4nc(N)oc4c3)c/c(=N\c3ccccc3NC(=O)CCN)c2c1 | binding |  |  | 1 µM | remaining binding | 98% |
